Assay results reported in ChEMBL document CHEMBL2346608, “New annelated thieno[2,3-e][1,2,3]triazolo[1,5-a]pyrimidines, with potent anticancer activity, designed through VLAK protocol” (2013).

What was measured:
Format in all cases: functional
MDA-MB-468 = experiment: Antiproliferative activity against human MDA-MB-468 cells after 48 hrs by sulforhodamine B assay; conditions: MDA-MB-468, 48 h; for TGI: read-out: pTGI (converted)
Summary of the method: (§1)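 Cells grown in RPMI 1640 with 5% FBS and 2 mM L-glutamine, plated at 5000–40,000 cells/well and preincubated 24 h at 37 °C, 5% CO2. Five drug concentrations (10-fold or ½-log dilutions from DMSO stocks) applied for 48 h. TCA-fixed (final 10% adherent, 16% suspension), SRB-stained, A515 read. Growth versus time-zero and control wells gave GI50, TGI, LC50.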

SF-539 = experiment: Antiproliferative activity against human SF539 cells after 48 hrs by sulforhodamine B assay; conditions: SF-539, 48 h; for TGI: read-out: pTGI (converted); summary of the method: as §1
[1] = Antiproliferative activity against human Hs 578T cells after 48 hrs by sulforhodamine B assay; conditions: for TGI: read-out: pTGI (converted); summary of the method: as §1
RPMI-8226 = experiment: Antiproliferative activity against human RPMI8226 cells after 48 hrs by sulforhodamine B assay; conditions: RPMI-8226, 48 h; for CC50: read-out: pLC50 (the source's name) (converted); for TGI: read-out: pTGI (converted); summary of the method: as §1
SNB-75 = experiment: Antiproliferative activity against human SNB75 cells after 48 hrs by sulforhodamine B assay; conditions: SNB-75, 48 h; for TGI: read-out: pTGI (converted)
Summary of the method: (§2)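 Cells in RPMI 1640 with 5% FBS and 2 mM L-glutamine were seeded at 5000–40,000/well according to doubling time and preincubated 24 h at 37 °C in 5% CO2. Time-zero plates were TCA-fixed when drug was added. Five 10-fold or ½-log dilutions from DMSO stocks were added for 48 h. After SRB staining, A515 was read and GI50 derived from [(Ti−Tz)/(C−Tz)]×100 = 50.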

A498 = experiment: Antiproliferative activity against human A498 cells after 48 hrs by sulforhodamine B assay; conditions: A498, 48 h; for TGI: read-out: pTGI (converted); summary of the method: as §1
[2] = Antiproliferative activity against human HCC2998 cells after 48 hrs by sulforhodamine B assay; conditions: HCC 2998, 48 h; for TGI: read-out: pTGI (converted); summary of the method: as §1
PC-3 = experiment: Antiproliferative activity against human PC3 cells after 48 hrs by sulforhodamine B assay; conditions: PC-3, 48 h; for TGI: read-out: pTGI (converted); summary of the method: as §1
SW-620 = experiment: Antiproliferative activity against human SW620 cells after 48 hrs by sulforhodamine B assay; conditions: SW-620, 48 h; for TGI: read-out: pTGI (converted); summary of the method: as §2
UACC-62 = experiment: Antiproliferative activity against human UACC62 cells after 48 hrs by sulforhodamine B assay; conditions: UACC-62, 48 h; for TGI: read-out: pTGI (converted); summary of the method: as §2
OVCAR-5 = experiment: Antiproliferative activity against human OVCAR5 cells after 48 hrs by sulforhodamine B assay; conditions: OVCAR-5, 48 h; for TGI: read-out: pTGI (converted); summary of the method: as §1
K562 = experiment: Antiproliferative activity against human K562 cells after 48 hrs by sulforhodamine B assay; conditions: K562, 48 h; for TGI: read-out: pTGI (converted); summary of the method: as §1
MDA-MB-231 = experiment: Antiproliferative activity against human MDA-MB-231 cells after 48 hrs by sulforhodamine B assay; conditions: MDA-MB-231, 48 h; for TGI: read-out: pTGI (converted); summary of the method: as §1
SF-268 = experiment: Antiproliferative activity against human SF268 cells after 48 hrs by sulforhodamine B assay; conditions: SF-268, 48 h; for TGI: read-out: pTGI (converted); summary of the method: as §1
A549 = experiment: Antiproliferative activity against human A549 cells after 48 hrs by sulforhodamine B assay; conditions: A549, 48 h; for TGI: read-out: pTGI (converted); summary of the method: as §1
OVCAR-4 = experiment: Antiproliferative activity against human OVCAR4 cells after 48 hrs by sulforhodamine B assay; conditions: OVCAR-4, 48 h; for TGI: read-out: pTGI (converted); summary of the method: as §1
HOP-62 = experiment: Antiproliferative activity against human HOP62 cells after 48 hrs by sulforhodamine B assay; conditions: HOP-62, 48 h; for TGI: read-out: pTGI (converted); summary of the method: as §1
HOP-92 = experiment: Antiproliferative activity against human HOP92 cells after 48 hrs by sulforhodamine B assay; conditions: HOP-92, 48 h; for CC50: read-out: pLC50 (the source's name) (converted); for TGI: read-out: pTGI (converted); summary of the method: as §1
COLO 205 = experiment: Antiproliferative activity against human COLO205 cells after 48 hrs by sulforhodamine B assay; conditions: COLO 205, 48 h; for TGI: read-out: pTGI (converted); summary of the method: as §1
CAKI-1 = experiment: Antiproliferative activity against human CAKI-1 cells after 48 hrs by sulforhodamine B assay; conditions: CAKI-1, 48 h; for CC50: read-out: pLC50 (the source's name) (converted); for TGI: read-out: pTGI (converted); summary of the method: as §1
[3] = Antiproliferative activity against human EKVX cells after 48 hrs by sulforhodamine B assay; conditions: for TGI: read-out: pTGI (converted); summary of the method: as §1
MCF7 = experiment: Antiproliferative activity against human MCF7 cells after 48 hrs by sulforhodamine B assay; conditions: MCF7, 48 h; for TGI: read-out: pTGI (converted); summary of the method: as §1
TK-10 = experiment: Antiproliferative activity against human TK10 cells after 48 hrs by sulforhodamine B assay; conditions: TK-10, 48 h; for TGI: read-out: pTGI (converted); summary of the method: as §2
OVCAR-8 = experiment: Antiproliferative activity against human OVCAR8 cells after 48 hrs by sulforhodamine B assay; conditions: OVCAR-8, 48 h; for TGI: read-out: pTGI (converted); summary of the method: as §1
RXF 393 = experiment: Antiproliferative activity against human RXF393 cells after 48 hrs by sulforhodamine B assay; conditions: RXF 393, 48 h; for TGI: read-out: pTGI (converted); summary of the method: as §1
786-0 = experiment: Antiproliferative activity against human 786-0 cells after 48 hrs by sulforhodamine B assay; conditions: 786-0, 48 h; for CC50: read-out: pLC50 (the source's name) (converted); for TGI: read-out: pTGI (converted); summary of the method: as §1
HCT-15 = experiment: Antiproliferative activity against human HCT15 cells after 48 hrs by sulforhodamine B assay; conditions: HCT-15, 48 h; for TGI: read-out: pTGI (converted); summary of the method: as §1
SK-OV-3 = experiment: Antiproliferative activity against human SKOV3 cells after 48 hrs by sulforhodamine B assay; conditions: SK-OV-3, 48 h; for TGI: read-out: pTGI (converted); summary of the method: as §1
T47D = experiment: Antiproliferative activity against human T47D cells after 48 hrs by sulforhodamine B assay; conditions: for TGI: read-out: pTGI (converted); summary of the method: as §2

## CN1CCN(CCCn2c(=O)c3sc4ncccc4c3n3nnc(-c4ccccc4)c23)CC1
MDA-MB-468
  GI50: 6.92 µM
  LC50: 28.2 µM
  TGI: 13.8 µM
SF-539
  GI50: 5.75 µM
  LC50: 30.9 µM
  TGI: 13.5 µM
[1]
  GI50: 6.46 µM
  LC50: 39.8 µM
  TGI: 16.2 µM
RPMI-8226
  GI50: 6.17 µM
  CC50: 40.7 µM
  TGI: 15.8 µM
SNB-75
  GI50: 6.76 µM
  LC50 (concentration killing 50% of starting cells): 25.7 µM
  TGI: 13.2 µM
A498
  GI50: 0.158 µM
  LC50: 21.9 µM
  TGI: 9.33 µM
[2]
  GI50: 6.76 µM
  LC50: 26.3 µM
  TGI: 13.5 µM
PC-3
  GI50: 6.31 µM
  LC50: 28.8 µM
  TGI: 13.5 µM
SW-620
  GI50: 5.37 µM
  LC50: 24.5 µM
  TGI: 11.5 µM
UACC-62
  GI50: 8.91 µM
  LC50 (concentration killing 50% of cells): 29.5 µM
  TGI: 16.2 µM
OVCAR-5
  GI50: 8.91 µM
  LC50: 32.4 µM
  TGI: 17 µM
K562
  GI50: 0.871 µM
  LC50 (concentration killing 50% of cells): 4.79 µM
  TGI: 2.04 µM
MDA-MB-231
  GI50: 6.92 µM
  LC50: 26.9 µM
  TGI: 13.5 µM
SF-268
  GI50: 6.46 µM
  LC50: 26.9 µM
  TGI: 13.2 µM
A549
  GI50: 6.76 µM
  LC50: 28.2 µM
  TGI: 13.8 µM
OVCAR-4
  GI50: 7.24 µM
  LC50 (concentration killing 50% of cells): 26.9 µM
  TGI: 14.1 µM
HOP-62
  GI50: 8.13 µM
  LC50: 28.8 µM
  TGI: 15.5 µM
HOP-92
  GI50: 5.75 µM
  CC50: 28.8 µM
  TGI: 12.9 µM
COLO 205
  GI50: 7.41 µM
  LC50: 28.8 µM
  TGI: 14.5 µM
CAKI-1
  GI50: 6.17 µM
  CC50: 27.5 µM
  TGI: 12.9 µM
[3]
  GI50: 6.46 µM
  LC50: 27.5 µM
  TGI: 13.2 µM
MCF7
  GI50: 7.76 µM
  LC50: 29.5 µM
  TGI: 15.1 µM
TK-10
  GI50: 6.92 µM
  LC50: 26.9 µM
  TGI: 13.5 µM
OVCAR-8
  GI50: 7.76 µM
  LC50: 30.2 µM
  TGI: 15.5 µM
RXF 393
  GI50: 6.31 µM
  LC50: 28.2 µM
  TGI: 13.5 µM
786-0
  GI50: 7.41 µM
  CC50: 28.8 µM
  TGI: 14.5 µM
HCT-15
  GI50: 6.17 µM
  LC50: 28.2 µM
  TGI: 13.2 µM
SK-OV-3
  GI50: 8.91 µM
  LC50: 28.2 µM
  TGI: 15.8 µM
T47D
  GI50: 7.94 µM
  LC50: 31.6 µM
  TGI: 15.8 µM

## O=C(CCCn1c(=O)c2sc3ncccc3c2n2nnc(-c3ccccc3)c12)NCCc1c[nH]cn1
MDA-MB-468
  GI50: 8.13 µM
  LC50: 79.4 µM
  TGI: 27.5 µM
SF-539
  GI50: 0.316 µM
  LC50: 53.7 µM
  TGI: 14.8 µM
[1]
  GI50: 11.2 µM
  LC50: 87.1 µM
  TGI: 31.6 µM
RPMI-8226
  GI50: 5.13 µM
  CC50: > 100 µM
  TGI: 35.5 µM
SNB-75
  GI50: 15.1 µM
  LC50 (concentration killing 50% of starting cells): 55 µM
  TGI: 28.8 µM
A498
  GI50: 6.76 µM
  LC50: 53.7 µM
  TGI: 22.4 µM
[2]
  GI50: 2.04 µM
  LC50: > 100 µM
  TGI: 30.2 µM
PC-3
  GI50: 11 µM
  LC50: > 100 µM
  TGI: > 100 µM
SW-620
  GI50: 0.331 µM
  LC50: 61.7 µM
  TGI: 14.5 µM
UACC-62
  GI50: 15.8 µM
  LC50 (concentration killing 50% of cells): 57.5 µM
  TGI: 30.2 µM
OVCAR-5
  GI50: 11.5 µM
  LC50: 93.3 µM
  TGI: 32.4 µM
K562
  GI50: 0.309 µM
  LC50 (concentration killing 50% of cells): > 100 µM
  TGI: 15.5 µM
MDA-MB-231
  GI50: 17.8 µM
  LC50: 67.6 µM
  TGI: 34.7 µM
SF-268
  GI50: 11.7 µM
  LC50: 72.4 µM
  TGI: 28.8 µM
A549
  GI50: 8.71 µM
  LC50: > 100 µM
  TGI: 34.7 µM
OVCAR-4
  GI50: 15.5 µM
  LC50 (concentration killing 50% of cells): 67.6 µM
  TGI: 32.4 µM
HOP-62
  GI50: 16.6 µM
  LC50: 61.7 µM
  TGI: 31.6 µM
HOP-92
  GI50: 17 µM
  CC50: 91.2 µM
  TGI: 39.8 µM
COLO 205
  GI50: 6.31 µM
  LC50: 58.9 µM
  TGI: 23.4 µM
CAKI-1
  GI50: 2.88 µM
  CC50: 72.4 µM
  TGI: 14.5 µM
[3]
  GI50: 15.1 µM
  LC50: > 100 µM
  TGI: 44.7 µM
MCF7
  GI50: 17.8 µM
  LC50: > 100 µM
  TGI: > 100 µM
TK-10
  GI50: 13.5 µM
  LC50: 57.5 µM
  TGI: 28.2 µM
OVCAR-8
  GI50: 0.0955 µM
  LC50: 67.6 µM
  TGI: 17.4 µM
RXF 393
  GI50: 14.8 µM
  LC50: 77.6 µM
  TGI: 33.9 µM
786-0
  GI50: 12.6 µM
  CC50: 52.5 µM
  TGI: 25.7 µM
HCT-15
  GI50: 5.75 µM
  LC50: > 100 µM
  TGI: > 100 µM
SK-OV-3
  GI50: 14.5 µM
  LC50: 53.7 µM
  TGI: 27.5 µM
T47D
  GI50: 1.86 µM
  LC50: 64.6 µM
  TGI: 21.4 µM
